Measured values reported in ChEMBL document CHEMBL5149972, “Novel Antimalarial Tetrazoles and Amides Active against the Hemoglobin Degradation Pathway in Plasmodium falciparum” (J Med Chem, 2021).
Converted amounts (≈) assume the structure as drawn. The source made the active and inactive calls. The calls are words filed in the database; no cut-off is given here.

Tests used:
Hemozoin = assay: Inhibition of Beta-hematin assessed as bis-pyridyl-Fe(III)PPIX complex formation incubated for 5 hrs by NP40 detergent-mediated colorimetric assay
Plasmodium falciparum [1] = assay: Antiplasmodial activity against asexual blood stage Plasmodium falciparum 3D7 infected in human RBC assessed as parasite growth inhibition incubated for 72 hrs by SYBR Green dye based fluorescence assay; assay type: functional, organism-based
Method in brief: (§1)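 Blood-stage cultures at 2% hematocrit, human O+ RBCs, RPMI 1640 + 25 mM HEPES, 0.5% Albumax-I, 23 mM bicarbonate, 92 μM hypoxanthine. Start at 0.5% parasitemia; 72 h at 37°C, 5% CO₂; freeze-thaw, then SYBR Green in saponin/Triton lysis buffer, 4 h RT dark; fluorescence ex 485/em 535 nm. 10-point curves, technical duplicates or triplicates, final 0.5% DMSO; four-parameter fit gives EC₅₀; mean ± std dev of biological replicates.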

[2] = (§2) Cytotoxicity against human HepG2 cells assessed as reduction in cell viability incubated for 72 hrs by CellTiter-Glo assay; assay type: toxicity, cell-based; conditions: HepG2 cells
Plasmodium falciparum [3] = assay: Antiplasmodial activity against Plasmodium falciparum NF54 expressing transgenic luciferase assessed as parasite kill rate at trophozoite stage incubated for 72 hrs by bioluminescence relative rate of kill (BRRoK) assay; assay type: functional, organism-based; conditions: RBC
Plasmodium falciparum [4] = assay: Antiplasmodial activity against Plasmodium falciparum NF54 expressing transgenic luciferase assessed as parasite kill rate at trophozoite stage incubated for 6 hrs by bioluminescence relative rate of kill (BRRoK) assay; assay type: functional, organism-based; conditions: RBC
HepG2 = assay: as §2; assay type: toxicity, cell-based; conditions: hepg2, 72 h
Plasmodium falciparum [5] = assay: Antiplasmodial activity against drug resistant Plasmodium falciparum Dd2 infected in human RBC assessed as parasite growth inhibition incubated for 72 hrs by SYBR Green dye based fluorescence assay; assay type: functional, organism-based; method in brief: as §1
[6] = Metabolic stability in human liver microsomes assessed as intrinsic clearance per mg of protein at 1 uM incubated for 60 mins presence of NADPH regenerating buffer system by LC-MS analysis; assay type: ADME, Microsome; conditions: 1 h
[7] = Kinetic solubility of compound in PBS at pH 2 by HPLC analysis; assay type: physicochemical; conditions: read-out: Kinetic_solubility
[8] = Kinetic solubility of compound in PBS at pH 6.5 by HPLC analysis; assay type: physicochemical; conditions: read-out: Kinetic_solubility
Plasmodium falciparum [9] = assay: Antiplasmodial activity against Plasmodium falciparum 3D7 infected in human RBC assessed as parasite growth inhibition incubated for 48 hrs by 3H-hypoxanthine incorporation assay; assay type: functional, organism-based; conditions: 3D7, Erythrocyte
[10] = Plasmodium falciparum, 3D7, Erythrocyte, 72 h
[11] = Plasmodium falciparum, Dd2, Erythrocyte, 72 h

Structure (SMILES) | EC50 (Plasmodium falciparum [1]; [10]) | CC50 (HepG2) | EC50 (Plasmodium falciparum [5]; [11]) | further results
Cc1cc(Nc2ccc3ccccc3c2)n2ncnc2n1 |  |  |  | IC50 (Hemozoin): > 1000 µM
CC(=O)c1ccc(NC(=O)c2ccc(NC(=O)C3COc4ccccc4O3)cc2)cc1 (stereo unspecified) | 0.71 µM |  |  | CC50 at 72 h [2]: > 30 µM; Activity (Plasmodium falciparum [3]): Active; Activity (Plasmodium falciparum [4]): Active
CCC(C(=O)Nc1cccc(Cl)c1)N1C(=O)C(C)N=C(c2ccccc2)c2ccccc21 (stereo unspecified) | 0.31 µM |  |  | CC50 at 72 h [2]: > 30 µM; Activity (Plasmodium falciparum [3]): Active; Activity (Plasmodium falciparum [4]): Active
CCc1ccccc1N(C)C(=O)C(c1cncnc1)N(Cc1cccc(C(F)(F)F)c1)C1CC1 (racemic) | 0.24 µM | > 25 µM | 0.57 µM | 
Cc1ncc(C(C(=O)N(C)c2ccccc2C)N(Cc2cccc(C(F)(F)F)c2)C2CC2)cn1 (racemic) | 7.5 µM | > 30 µM | 7.7 µM | 
Cc1ccccc1-n1nnnc1C(c1cccnc1)N(C)Cc1cc(C(F)(F)F)ccc1F (racemic) | 1 µM |  | 2.5 µM | 
COc1ccc(C(F)(F)F)cc1CN(C)C(c1cccnc1)c1nnnn1-c1ccccc1C (racemic) | 1.3 µM |  |  | EC50 (Plasmodium falciparum [5]; rbc): 3.7 µM
Cc1ccccc1-n1nnnc1C(c1cncnc1)N(Cc1cc(F)cc(C(F)(F)F)c1)C1CC1 (racemic) | 0.37 µM |  |  | CC50 at 72 h [2]: 36 µM; EC50 (Plasmodium falciparum [5]; rbc): 1.2 µM
COc1ccccc1CN(C)C(c1ccccc1)c1nnnn1-c1ccccc1C (racemic) | 9.7 µM |  | 10 µM | 
Cc1ccccc1-n1nnnc1C(c1cccnc1)N(Cc1cc(C(F)(F)F)ccc1F)C1CC1 (racemic) | 0.6 µM |  | 0.67 µM | 
COc1ccc(Br)cc1CN(C)C(c1ccccc1)c1nnnn1-c1ccccc1C (racemic) |  | > 30 µM | 5.4 µM | EC50 (Plasmodium falciparum [1]; rbc): 3.5 µM; IC50 (Hemozoin): > 1000 µM
O=C(C(c1cccnc1)N(Cc1cccc(C(F)(F)F)c1)C1CC1)N1CCCCC1 (racemic) | 1.8 µM | > 20 µM | 4.2 µM | CLH [6]: 244 µL/min/mg; solubility kinetic [7]: > 100 µg/mL; solubility kinetic [8]: 25 µg/mL (≈ 59.9 µM)
Cc1ccccc1-n1nnnc1C(c1cncnc1)N(Cc1ccc(F)c(C(F)(F)F)c1)C1CC1 (racemic) | 0.47 µM |  | 0.68 µM | 
CCCN(C(c1cncnc1)c1nnnn1-c1ccccc1C)C1(c2cccc(C(F)(F)F)c2)CC1 (racemic) | 0.31 µM |  | 0.52 µM | 
CN(C(=O)C(c1cncnc1)N(Cc1cccc(C(F)(F)F)c1)C1CC1)c1ccccc1 (racemic) | 0.72 µM | > 30 µM | 2 µM | 
COc1ccc(C(F)(F)F)cc1CN(C1CC1)C(c1cccnc1)c1nnnn1-c1ccccc1C (racemic) | 0.49 µM |  | 0.48 µM | CLH [6]: 154 µL/min/mg; solubility kinetic [7]: 12.5 µg/mL (≈ 25.3 µM); solubility kinetic [8]: 1.6 µg/mL (≈ 3.24 µM)
CCCN(C(C(=O)N(C)c1ccccc1C)c1cccnc1)C1(c2cccc(C(F)(F)F)c2)CC1 (racemic) | 0.21 µM | > 15 µM | 0.33 µM | 
COc1ccc(C(F)(F)F)cc1CN(C)C(c1ccccc1)c1nnnn1-c1ccccc1C (racemic) | 1.7 µM |  | 3.7 µM | 
CN(Cc1cc(C(F)(F)F)ccc1F)C(c1cccnc1)c1nnnn1C1CCCCC1 (racemic) | 1.7 µM |  | 2.6 µM | 
Cc1ccccc1N(C)C(=O)C(c1cccnc1)N(Cc1cccc(OC(F)(F)F)c1)C1CC1 (racemic) | 0.32 µM | > 30 µM | 0.52 µM | 
Cc1ccccc1N(C)C(=O)C(c1cccnc1)N(Cc1cccc(C(F)(F)F)c1)C1CC1 (racemic) | 0.34 µM | > 30 µM | 0.59 µM | CLH [6]: 781 µL/min/mg; solubility kinetic [7]: > 100 µg/mL; solubility kinetic [8]: 6.3 µg/mL (≈ 13.9 µM)
Cc1ccccc1-n1nnnc1C(C1CC1)N(Cc1cccc(C(F)(F)F)c1)C1CC1 (racemic) | 4.7 µM |  | 3.2 µM | 
Cc1ncccc1C(c1nnnn1C1CC1)N(C1CC1)C1(c2cccc(C(F)(F)F)c2)CC1 (racemic) | 14 µM | > 30 µM | 16 µM | 

Structure (SMILES) | EC50 (Plasmodium falciparum [1]; [10]) | CC50 (HepG2) | EC50 (Plasmodium falciparum [5]; [11]) | further results
FC(F)(F)c1cccc(CN(C2CC2)C(c2cccnc2)c2nnnn2C2CC2)c1 (racemic) | 1.5 µM |  | 3 µM | 
Cc1ccccc1N(C)C(=O)C(c1cccnc1)N(Cc1cccc(SC(F)(F)F)c1)C1CC1 (racemic) | 0.31 µM | > 30 µM | 0.39 µM | 
CCCN(C(c1cccnc1)c1nnnn1-c1ccccc1C)C1(c2cccc(C(F)(F)F)c2)CC1 (racemic) | 0.23 µM | 10 µM | 0.41 µM | 
Cc1ccccc1N(C)C(=O)C(c1cncnc1)N(Cc1cccc(OC(F)(F)F)c1)C1CC1 (racemic) | 0.24 µM | > 30 µM | 0.59 µM | 
Cc1ccccc1-n1nnnc1C(c1cncnc1)N(Cc1cccc(C(F)(F)F)c1F)C1CC1 (racemic) | 0.47 µM |  | 0.71 µM | 
Cc1ccccc1N(C)C(=O)C(c1cncnc1)N(Cc1cccc(C(F)(F)F)c1)C1CC1 (racemic) | 0.4 µM | > 30 µM | 0.79 µM | CLH [6]: 531 µL/min/mg; solubility kinetic [7]: 11 µg/mL (≈ 24.2 µM); solubility kinetic [8]: > 45 µg/mL
Cc1ccccc1N(C)C(=O)C(c1cncnc1)N(Cc1cccc(SC(F)(F)F)c1)C1CC1 (racemic) | 0.26 µM | > 30 µM | 1 µM | 
CCc1ccccc1N(C)C(=O)C(c1cccnc1)N(Cc1cccc(C(F)(F)F)c1)C1CC1 (racemic) | 0.19 µM | > 20 µM | 0.48 µM | 
COc1ccc(C(F)(F)F)cc1CN(C)C(c1cccnc1)c1nnnn1-c1ccccc1C (single isomer, unassigned; (+)) |  |  |  | EC50 (Plasmodium falciparum [1]; rbc): 1.5 µM; EC50 (Plasmodium falciparum [5]; rbc): 2.5 µM
Cc1ccccc1-n1nnnc1C(c1cncnc1)N(Cc1cc(F)cc(C(F)(F)F)c1)C1CC1 (single isomer, unassigned; (+)) |  |  |  | EC50 (Plasmodium falciparum [1]; rbc): 0.35 µM; EC50 (Plasmodium falciparum [5]; rbc): 2.5 µM
COc1ccc(Br)cc1CN(C)C(c1ccccc1)c1nnnn1-c1ccccc1C (single isomer, unassigned; (+)) |  |  |  | EC50 (Plasmodium falciparum [1]; rbc): 1.5 µM; EC50 (Plasmodium falciparum [5]; rbc): 3 µM
COc1ccc(C(F)(F)F)cc1CN(C)C(c1cccnc1)c1nnnn1-c1ccccc1C (single isomer, unassigned; (-)) |  |  |  | EC50 (Plasmodium falciparum [5]; rbc): 1.7 µM
Cc1ccccc1-n1nnnc1C(c1cncnc1)N(Cc1cc(F)cc(C(F)(F)F)c1)C1CC1 (single isomer, unassigned; (-)) |  | > 30 µM |  | EC50 (Plasmodium falciparum [1]; rbc): 0.42 µM; EC50 (Plasmodium falciparum [5]; rbc): 2.6 µM
COc1ccc(Br)cc1CN(C)C(c1ccccc1)c1nnnn1-c1ccccc1C (single isomer, unassigned; (-)) |  |  |  | EC50 (Plasmodium falciparum [1]; rbc): 4.4 µM; EC50 (Plasmodium falciparum [5]; rbc): 4 µM
O[C@@H](c1cc(C(F)(F)F)nc2c(C(F)(F)F)cccc12)[C@H]1CCCCN1 [(S,R)-MEFLOQUINE] |  |  |  | IC50 (Hemozoin): 60 µM
CCN(CC)Cc1cc(Nc2ccnc3cc(Cl)ccc23)ccc1O [AMODIAQUINE] |  |  |  | IC50 (Hemozoin): 8.6 µM
C[C@@H]1CC[C@H]2[C@@H](C)C(=O)O[C@@H]3O[C@@]4(C)CC[C@@H]1[C@]32OO4 [ARTEMISININ] | 0.013 µM |  |  | CC50 at 72 h [2]: > 30 µM; Activity (Plasmodium falciparum [3]): Active; Activity (Plasmodium falciparum [4]): Active; EC50 (Plasmodium falciparum [9]): 0.03 µM
C[C@H]1[C@H](OC(=O)CCC(=O)O)O[C@@H]2O[C@@]3(C)CC[C@H]4[C@H](C)CC[C@@H]1[C@@]24OO3 [ARTESUNATE] |  |  |  | IC50 (Hemozoin): > 1000 µM
O=C1C(O)=C([C@H]2CC[C@H](c3ccc(Cl)cc3)CC2)C(=O)c2ccccc21 [ATOVAQUONE] | 0.0013 µM |  |  | CC50 at 72 h [2]: > 30 µM; Activity (Plasmodium falciparum [3]): Active; Activity (Plasmodium falciparum [4]): Active; EC50 (Plasmodium falciparum [9]): 0.001 µM
C[C@H]1c2cccc(O)c2C(=O)C2=C(O)[C@]3(O)C(=O)C(C(N)=O)=C(O)[C@@H](N(C)C)[C@@H]3[C@@H](O)[C@@H]21 [DOXYCYCLINE] |  |  |  | IC50 (Hemozoin): > 1000 µM
Cc1cc(Nc2ccc(S(F)(F)(F)(F)F)cc2)n2nc(C(C)(F)F)nc2n1 [DSM-265] | 0.005 µM |  |  | CC50 at 72 h [2]: > 30 µM; Activity (Plasmodium falciparum [3]): Active; Activity (Plasmodium falciparum [4]): Active
COc1ccc2nc3cc(Cl)ccc3c(Nc3cc(CN4CCCC4)c(O)c(CN4CCCC4)c3)c2n1 [PYRONARIDINE] |  |  |  | IC50 (Hemozoin): 2.2 µM
COc1ncnc(NS(=O)(=O)c2ccc(N)cc2)c1OC [SULFADOXINE] |  |  |  | IC50 (Hemozoin): > 1000 µM
